According to ChEMBL document CHEMBL1240389, “In vitro and in vivo activities of the novel anticytomegalovirus compound AIC246” (Antimicrob Agents Chemother, 2010):
Activity calls are given as the source filed them. The rule behind the calls is not given here.

Columns and labels:
Human betaherpesvirus 5 [1] = experiment: Antiviral activity against human cytomegalovirus AD169 infected in NHDF at 11 uM treated after 57 hrs postinfection measured after 7 days by GFP-based fluorescent reduction assay; assay type: functional, organism-based
Human betaherpesvirus 5 [2] = experiment: Antiviral activity against human cytomegalovirus AD169 infected in NHDF at 10 times EC50 treated postinfection and measured after 7 days by GFP-based fluorescent reduction assay
[3] = Cytotoxicity against human MRC5 cells infected with human cytomegalovirus after 7 days by alamar blue assay; assay type: cell-based
How it was run: (§1)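 Fibroblasts seeded at 1.5 × 10⁴/well, incubated overnight, then given drug in 3-fold serial dilutions from 0.33 mM (DMSO constant 0.66%). After 7 days, alamarBlue added and fluorescence read; signal as % of untreated cell controls versus log concentration; CC50 from dose-response curves. At least three experiments with duplicates.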

[4] = Selectivity index, ratio of CC50 for HEL299 cells to EC50 for human cytomegalovirus infected in HEL299 cells; assay type: toxicity, cell-based, HEL 299; details: read-out: Selectivity Index
How it was run: (§2)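 SI = CC₅₀/EC₅₀ in the same fibroblast type. EC₅₀: GFP-expressing HCMV AD169, 3-fold dilutions, 7 days at 37°C, GFP units by CCD camera. CC₅₀ run in parallel: 1.5 × 10⁴ cells/well overnight, 3-fold dilutions from 0.33 mM (DMSO constant 0.66%), 7 days, alamarBlue fluorescence as % of untreated cells; ≥3 runs in duplicate.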

[5] = Cytotoxicity against human HS27 cells infected with human cytomegalovirus after 7 days by alamar blue assay; assay type: cell-based; how it was run: as §1
[6] = Selectivity index, ratio of CC50 for human HS27 cells to EC50 for human cytomegalovirus infected in human HS27 cells; assay type: toxicity, cell-based; details: HS27 cells infected with human cytomegalovirus, read-out: Selectivity Index; how it was run: as §2
[7] = Cytotoxicity against HLF infected with human cytomegalovirus after 7 days by alamar blue assay; details: HLF cells infected with human cytomegalovirus; how it was run: as §1
[8] = Cytotoxicity against HEL299 cells infected with human cytomegalovirus after 7 days by alamar blue assay; assay type: cell-based, HEL 299; how it was run: as §1
[9] = Cytotoxicity against NHDF infected with human cytomegalovirus after 7 days by alamar blue assay; assay type: cell-based; details: NHDF cells infected with human cytomegalovirus; how it was run: as §1
[10] = Selectivity index, ratio of CC50 for human MRC5 cells to EC50 for human cytomegalovirus infected in human MRC5 cells; assay type: toxicity, cell-based; details: MRC5 cells infected with human cytomegalovirus, read-out: Selectivity Index; how it was run: as §2
Human betaherpesvirus 5 [11] = experiment: Antiviral activity against human cytomegalovirus AD169 infected in NHDF assessed as inhibition of virus replication at 50 nM measured after 24 to 72 hrs of compound wash by fluorescence assay; assay type: functional, organism-based
Human betaherpesvirus 5 [12] = experiment: Antiviral activity against human cytomegalovirus infected in NHLF after 7 days by GFP-based fluorescent reduction assay; assay type: functional, organism-based; details: Human betaherpesvirus 5, 168 h
How it was run: (§3)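 Fibroblasts of the stated type (1.5 × 10⁴/well) infected with GFP-expressing recombinant AD169 (HCMV-GFP MOI 0.1 or RV-HG MOI 0.2 to 0.5). After adsorption the inoculum was replaced, with 3-fold serial compound dilutions at least in duplicate, and 7 days at 37°C. GFP units were read by CCD camera in PBS. EC₅₀ was derived from GFPU reduction versus untreated infected wells; at least triplicate runs.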

Human betaherpesvirus 5 [13] = experiment: Antiviral activity against ganciclovir-resistant human cytomegalovirus isolate 1947R infected in NHDF assessed as inhibition of virus-induced cytopathic effect after 6 to 7 days by giemsa staining; assay type: functional, organism-based; details: Human betaherpesvirus 5, isolate 1947R
How it was run: (§4)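 Cell-associated virus (infected NHDF cells) used as inoculum, at MOI 0.001 to 0.002, mixed with uninfected NHDF (1 × 10⁴ to 3 × 10⁴ cells/well). Compound was added in 2-fold serial dilutions, final 250 to 0.00005 μM, in duplicates. Incubation was 6 to 7 days at 37°C, followed by Giemsa/formalin staining and visual CPE scoring. EC₅₀ is 50% CPE inhibition versus untreated infected control; at least two independent experiments.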

Human betaherpesvirus 5 [14] = experiment: Antiviral activity against human cytomegalovirus isolate 472 infected in NHDF assessed as inhibition of virus-induced cytopathic effect after 6 to 7 days by giemsa staining; assay type: functional, organism-based; details: Human betaherpesvirus 5, isolate 472, NHDF
How it was run: (§5)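 NHDF cells (1 × 10⁴/well) mixed with cell-free virus (MOI 0.03) or with infected-cell suspension (MOI 0.001 to 0.002). Compound was added from DMSO stocks in 2-fold serial dilutions, final 250 to 0.00005 μM, in duplicates. Plates were incubated 6 to 7 days at 37°C or until 100% CPE in virus control, then fixed and stained with Giemsa/formalin and scored microscopically. EC₅₀ is 50% CPE inhibition versus untreated infected control.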

Human betaherpesvirus 5 [15] = experiment: Antiviral activity against human cytomegalovirus RV-HG infected in NHDF after 7 days by GFP-based fluorescent reduction assay; assay type: functional, organism-based; details: Human betaherpesvirus 5, RV-HG, 168 h
How it was run: (§6)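 Incubated 7 days at 37°C, medium swapped for PBS, GFP units read by CCD-camera fluorescence imager. EC50/EC90 from % GFPU reduction versus untreated infected wells by nonlinear regression; at least triplicate experiments.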

Human betaherpesvirus 5 [16] = experiment: Antiviral activity against human cytomegalovirus infected in HEL299 cells after 7 days by GFP-based fluorescent reduction assay; assay type: functional, organism-based; details: Human betaherpesvirus 5, HEL 299, 168 h; how it was run: as §3
Human betaherpesvirus 5 [17] = experiment: Antiviral activity against human cytomegalovirus isolate E16415S infected in NHDF assessed as inhibition of virus-induced cytopathic effect after 6 to 7 days by giemsa staining; assay type: functional, organism-based; details: Human betaherpesvirus 5, isolate E16415S; how it was run: as §4
Human betaherpesvirus 5 [18] = experiment: Antiviral activity against human cytomegalovirus AD169 infected in NHDF at 20 uM treated after 33 hrs postinfection measured after 7 days by GFP-based fluorescent reduction assay; assay type: functional, organism-based
Human betaherpesvirus 5 [19] = experiment: Antiviral activity against ganciclovir-resistant human cytomegalovirus isolate E17251S infected in NHDF assessed as inhibition of virus-induced cytopathic effect after 6 to 7 days by giemsa staining; assay type: functional, organism-based; details: Human betaherpesvirus 5, isolate E17251S; how it was run: as §4
Human betaherpesvirus 5 [20] = experiment: Antiviral activity against 0.01 MOI human cytomegalovirus AD169 infected in NHDF after 7 days by GFP-based fluorescent reduction assay; details: Human betaherpesvirus 5, AD169, NHDF, 168 h
Human betaherpesvirus 5 [21] = experiment: Antiviral activity against human cytomegalovirus AD169 infected in NHDF after 7 days by GFP-based fluorescent reduction assay; assay type: functional, organism-based; details: Human betaherpesvirus 5, AD169, NHDF, 168 h; how it was run: as §6
Human betaherpesvirus 5 [22] = experiment: Antiviral activity against human cytomegalovirus AD169 infected in NHDF assessed as inhibition of virus replication at 20 uM after 96 hrs by fluorescence assay; assay type: functional, organism-based
Human betaherpesvirus 5 [23] = experiment: Antiviral activity against 1 MOI human cytomegalovirus AD169 infected in NHDF after 7 days by GFP-based fluorescent reduction assay; assay type: functional, organism-based; details: Human betaherpesvirus 5, AD169, NHDF, 168 h
How it was run: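 NHDF cells (1.5 × 10⁴/well) infected with GFP-expressing HCMV AD169 at increasing MOI (0.003 to 1); after adsorption inoculum replaced, compound added in serial 3-fold dilutions, at least duplicate. 7 days at 37°C, medium swapped for PBS, GFP units read by CCD camera. EC₅₀ = 50% GFPU reduction versus no-drug virus control by nonlinear regression; at least triplicate experiments.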

Human betaherpesvirus 5 [24] = experiment: Antiviral activity against 0.003 MOI human cytomegalovirus AD169 infected in NHDF after 7 days by GFP-based fluorescent reduction assay; assay type: functional, organism-based; details: Human betaherpesvirus 5, AD169, NHDF, 168 h
How it was run: (§7)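 NHDF cells (1.5 × 10⁴/well) infected with GFP-expressing HCMV AD169 at the stated MOI (range 0.003 to 1 tested). After adsorption the inoculum was replaced, and compound was added in 3-fold serial dilutions, each at least in duplicate. Cells were incubated 7 days at 37°C, then GFP units were read by CCD camera in PBS. EC₅₀ was taken as the % GFPU reduction versus no-drug control. At least triplicate experiments.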

Human betaherpesvirus 5 [25] = experiment: Antiviral activity against 0.03 MOI human cytomegalovirus AD169 infected in NHDF after 7 days by GFP-based fluorescent reduction assay; assay type: functional, organism-based; details: Human betaherpesvirus 5, AD169, NHDF, 168 h; how it was run: as §7
Human betaherpesvirus 5 [26] = experiment: Antiviral activity against human cytomegalovirus infected in NHDF after 7 days by GFP-based fluorescent reduction assay; assay type: functional, organism-based; details: Human betaherpesvirus 5, NHDF, 168 h; how it was run: as §3
[27] = system: Human herpesvirus 5 strain AD169; experiment: Antiviral activity against ganciclovir-resistant human cytomegalovirus AD169 UL97 M460I infected in NHDF assessed as inhibition of virus-induced cytopathic effect after 6 to 7 days by giemsa staining; assay type: functional, organism-based; details: Human betaherpesvirus 5, UL97 M460I; how it was run: as §5
Human betaherpesvirus 5 [28] = experiment: Antiviral activity against 0.1 MOI human cytomegalovirus AD169 infected in NHDF after 7 days by GFP-based fluorescent reduction assay; assay type: functional, organism-based; details: Human betaherpesvirus 5, AD169, NHDF, 168 h; how it was run: as §7
Human betaherpesvirus 5 [29] = experiment: Antiviral activity against human cytomegalovirus Davis infected in NHDF assessed as inhibition of virus-induced cytopathic effect after 6 to 7 days by giemsa staining; assay type: functional, organism-based; details: Human betaherpesvirus 5, Davis; how it was run: as §5
Human betaherpesvirus 5 [30] = experiment: Antiviral activity against human cytomegalovirus infected in human HS27 cells after 7 days by GFP-based fluorescent reduction assay; assay type: functional, organism-based; details: Human betaherpesvirus 5, HS27, 168 h
How it was run: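 GFP reduction assay run in HS27 foreskin fibroblasts instead of NHDF, infected with AD169-GFP; compounds in 3-fold serial dilutions, 7 days at 37°C, GFP units read by camera-based fluorescence detector after PBS exchange. EC50 from % GFPU reduction versus drug-free infected control; at least triplicate experiments.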

Human betaherpesvirus 5 [31] = experiment: Antiviral activity against human cytomegalovirus AD169 infected in NHDF assessed as inhibition of virus-induced cytopathic effect after 6 to 7 days by giemsa staining; assay type: functional, organism-based; details: Human betaherpesvirus 5, AD169, NHDF; how it was run: as §5
Human betaherpesvirus 5 [32] = experiment: Antiviral activity against 0.3 MOI human cytomegalovirus AD169 infected in NHDF after 7 days by GFP-based fluorescent reduction assay; assay type: functional, organism-based; details: Human betaherpesvirus 5, AD169, NHDF, 168 h; how it was run: as §7
Human betaherpesvirus 5 [33] = experiment: Antiviral activity against human cytomegalovirus Davis xenograft mouse model assessed as reduction of viral load at 10 to 100 mg/kg, po QD for 9 days measured post last dose; assay type: functional, organism-based
How it was run: (§8)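 NOD SCID mice (18 to 25 g) implanted subcutaneously (dorsoscapular) with Gelfoam sponges seeded with 1 × 10⁶ NHDF cells infected with strain Davis (MOI 0.03), bFGF-treated. From 4 h post-transplant, dosed orally by gavage once daily for 9 days in 2% DMSO/0.5% methylcellulose-PBS, 10 ml/kg. Implants then collagenase-digested; recovered cells titrated by plaque assay on NHDF (PFU/ml).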

Human betaherpesvirus 5 [34] = experiment: Antiviral activity against human cytomegalovirus Davis xenograft mouse model assessed as reduction of viral load administered via oral gavage QD for 9 days measured post last dose; assay type: functional; details: Human betaherpesvirus 5, Davis, 216 h; how it was run: as §8

SMILES: CN(C)c1cccc2c(S(=O)(=O)Nc3ccc(NC(=O)C(C)(C)CO)cc3)cccc12
- Activity (Human betaherpesvirus 5 [1]): inactive
- Activity (Human betaherpesvirus 5 [2]): Active

SMILES: Nc1nc(O)c2ncn(COC(CO)CO)c2n1 [GANCICLOVIR]
- CC50 at 168 h [3]: > 333 µM
- selectivity ratio [4]: > 139
- CC50 at 168 h [5]: > 333 µM
- selectivity ratio [6]: > 1040
- CC50 at 168 h [7]: > 333 µM
- CC50 at 168 h [8]: > 333 µM
- CC50 at 168 h [9]: > 333 µM
- selectivity ratio [10]: > 202

SMILES: Nc1nc2c(ncn2COC(CO)CO)c(=O)[nH]1 [GANCICLOVIR]
- Activity (Human betaherpesvirus 5 [11]): Active
- EC50 (Human betaherpesvirus 5 [12]): 2.07 µM
- EC50 (Human betaherpesvirus 5 [13]): 15 µM
- EC50 (Human betaherpesvirus 5 [14]): 5 µM
- EC50 (Human betaherpesvirus 5 [15]): 2.33 µM
- EC90 (Human betaherpesvirus 5 [15]): 18.3 µM
- EC50 (Human betaherpesvirus 5 [16]): 2.39 µM
- EC50 (Human betaherpesvirus 5 [17]): 1.1 µM
- Activity (Human betaherpesvirus 5 [18]): Active
- EC50 (Human betaherpesvirus 5 [19]): 14 µM
- EC50 (Human betaherpesvirus 5 [20]): 0.68 µM
- EC50 (Human betaherpesvirus 5 [21]): 1.73 µM
- EC90 (Human betaherpesvirus 5 [21]): 10.7 µM
- Activity (Human betaherpesvirus 5 [22]): Active
- EC50 (Human betaherpesvirus 5 [23]): 5.26 µM
- EC50 (Human betaherpesvirus 5 [24]): 0.99 µM
- EC50 (Human betaherpesvirus 5 [25]): 1.74 µM
- EC50 (Human betaherpesvirus 5 [26]): 1.91 µM
- EC50 [27]: 12 µM
- EC50 (Human betaherpesvirus 5 [28]): 2.21 µM
- EC50 (Human betaherpesvirus 5 [29]): 2.7 µM
- EC50 (Human betaherpesvirus 5 [30]): 0.32 µM
- EC50 (Human betaherpesvirus 5 [31]): 4.3 µM
- EC50 (Human betaherpesvirus 5 [32]): 6.51 µM
- Activity (Human betaherpesvirus 5 [2]): Active

SMILES: CC(C)[C@H](N)C(=O)OCC(CO)OCn1cnc2c(=O)[nH]c(N)nc21 (stereo partly drawn) [VALGANCICLOVIR]
- inhibition (Human betaherpesvirus 5 [33]): Active
- ED50 (Human betaherpesvirus 5 [34]): 16 mg/kg/day
- ED90 (Human betaherpesvirus 5 [34]): > 100 mg/kg/day
